{"source": "ChEMBL document CHEMBL1275244", "about": "“Antimicrobial resistance among respiratory pathogens in Spain: latest data and changes over 11 years (1996-1997 to 2006-2007)” (2010)", "format_in_all_cases": "functional", "key": {"[1]": {"tested_on": "Streptococcus pneumoniae", "assay": "Antimicrobial activity against Streptococcus pneumoniae clinical isolates assessed as resistant isolates by broth dilution method"}, "[2]": {"tested_on": "Streptococcus pyogenes", "assay": "Antimicrobial activity against Streptococcus pyogenes clinical isolates by broth dilution method"}, "[3]": {"tested_on": "Streptococcus pyogenes", "assay": "Antimicrobial activity against Streptococcus pyogenes clinical isolates assessed as resistant isolates by broth dilution method", "outline": "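S. pyogenes clinical isolates were held at −70°C in duplicate and revived by the hot-loop touching method. MICs were obtained by the CLSI broth microdilution procedure active in the year of study. Resistance was interpreted according to CLSI M100-S19.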"}, "[4]": {"tested_on": "Streptococcus pneumoniae", "assay": "Antimicrobial activity against Streptococcus pneumoniae clinical isolates assessed as susceptible isolates by broth dilution method", "outline": "(§1)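 Isolates kept frozen at −70°C in duplicate and revived by hot-loop touching. MICs by the CLSI broth microdilution method active in the year of study, with S. pneumoniae ATCC 49619 as control. Categories assigned with CLSI M100-S19 breakpoints.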"}, "[5]": {"tested_on": "Haemophilus influenzae", "assay": "Antimicrobial activity against Haemophilus influenzae clinical isolates by broth dilution method"}, "[6]": {"tested_on": "Streptococcus pneumoniae", "assay": "Antimicrobial activity against Streptococcus pneumoniae clinical isolates assessed as susceptible isolates by PK/PD technique"}, "[7]": {"tested_on": "Haemophilus influenzae", "assay": "Antimicrobial activity against Haemophilus influenzae clinical isolates assessed as susceptible isolates by PK/PD technique"}, "[8]": {"tested_on": "Streptococcus pyogenes", "assay": "Antimicrobial activity against Streptococcus pyogenes clinical isolates assessed as susceptible isolates by broth dilution method", "outline": "(§2)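 S. pyogenes clinical isolates held at −70°C in duplicate and recovered by hot-loop touching. MICs by the CLSI broth microdilution method in force in the study year, interpreted per CLSI M100-S19.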"}, "[9]": {"tested_on": "Streptococcus pneumoniae", "assay": "Antimicrobial activity against Streptococcus pneumoniae clinical isolates by broth dilution method"}, "[10]": {"tested_on": "Haemophilus influenzae", "assay": "Antimicrobial activity against Haemophilus influenzae clinical isolates assessed as susceptible isolates by broth dilution method"}, "[11]": {"tested_on": "Haemophilus influenzae", "assay": "Antimicrobial activity against Haemophilus influenzae clinical isolates assessed as resistant isolates by broth dilution method"}, "[12]": {"tested_on": "Streptococcus pneumoniae", "assay": "Antimicrobial activity against Streptococcus pneumoniae clinical isolates assessed as resistant isolates by broth dilution method in presence of beta-lactamase inhibitor clavulanic acid", "outline": "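S. pneumoniae clinical isolates were kept frozen at −70°C in duplicate and recovered by hot-loop touching to avoid repeated freeze-thaw. MICs were measured by CLSI broth microdilution as in force in the study year, with S. pneumoniae ATCC 49619 as control strain. Susceptibility categories were interpreted using CLSI M100-S19 breakpoints.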"}, "[13]": {"tested_on": "Streptococcus pneumoniae", "assay": "Antimicrobial activity against Streptococcus pneumoniae clinical isolates assessed as susceptible isolates by PK/PD technique in presence of beta-lactamase inhibitor clavulanic acid"}, "[14]": {"tested_on": "Haemophilus influenzae", "assay": "Antimicrobial activity against Haemophilus influenzae clinical isolates by broth dilution method in presence of beta-lactamase inhibitor clavulanic acid", "outline": "(§3)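 Clinical isolates stored in duplicate at −70°C and recovered by the hot-loop touching method. MICs by the CLSI broth microdilution method current in the study year, in Haemophilus test medium (HTM). Growth support of HTM checked with H. influenzae ATCC 10211. Controls were H. influenzae ATCC 49247 and ATCC 49766 and E. coli ATCC 35218. Susceptibility interpreted per CLSI M100-S19.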"}, "[15]": {"tested_on": "Haemophilus influenzae", "assay": "Antimicrobial activity against Haemophilus influenzae clinical isolates assessed as susceptible isolates by PK/PD technique in presence of beta-lactamase inhibitor clavulanic acid"}, "[16]": {"tested_on": "Streptococcus pneumoniae", "assay": "Antimicrobial activity against Streptococcus pneumoniae clinical isolates assessed as susceptible isolates by PK/PD technique in presence of […] beta-lactamase inhibitor clavulanic acid"}, "[17]": {"tested_on": "Haemophilus influenzae", "assay": "Antimicrobial activity against Haemophilus influenzae clinical isolates assessed as resistant isolates by broth dilution method in presence of beta-lactamase inhibitor clavulanic acid", "outline": "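H. influenzae clinical isolates were stored at −70°C in duplicate and recovered by the hot-loop touching method without repeated thawing. MICs were determined by CLSI broth microdilution in Haemophilus test medium, following the method current in the study year. Each medium batch was checked for growth support with H. influenzae ATCC 10211. Controls were H. influenzae ATCC 49247 and ATCC 49766 and E. coli ATCC 35218. Categories were assigned per CLSI M100-S19.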"}, "[18]": {"tested_on": "Streptococcus pneumoniae", "assay": "Antimicrobial activity against Streptococcus pneumoniae clinical isolates by broth dilution method in presence of beta-lactamase inhibitor clavulanic acid", "outline": "as §1"}, "[19]": {"tested_on": "Streptococcus pneumoniae", "assay": "Antimicrobial activity against Streptococcus pneumoniae clinical isolates assessed as susceptible isolates by broth dilution method in presence of beta-lactamase inhibitor clavulanic acid", "outline": "as §1"}, "[20]": {"tested_on": "Streptococcus pyogenes", "assay": "Antimicrobial activity against Streptococcus pyogenes clinical isolates by broth dilution method in presence of beta-lactamase inhibitor clavulanic acid", "outline": "as §2"}, "[21]": {"tested_on": "Haemophilus influenzae", "assay": "Antimicrobial activity against Haemophilus influenzae clinical isolates assessed as susceptible isolates by broth dilution method in presence of beta-lactamase inhibitor clavulanic acid", "outline": "as §3"}, "[22]": {"tested_on": "Haemophilus influenzae", "assay": "Antimicrobial activity against Haemophilus influenzae clinical isolates assessed as susceptible isolates by PK/PD technique in presence […] of beta-lactamase inhibitor clavulanic acid", "set-up": "scale not given: the % may be the effect or the level left"}}, "data": [{"smiles": "CC[C@H]1OC(=O)[C@H](C)[C@@H](O[C@H]2C[C@@](C)(OC)[C@@H](O)[C@H](C)O2)[C@H](C)[C@@H](O[C@@H]2O[C@H](C)C[C@H](N(C)C)[C@H]2O)[C@](C)(O)C[C@@H](C)C(=O)[C@H](C)[C@@H](O)[C@]1(C)O", "note": "[ERYTHROMYCIN]", "values": [{"measurement": "Activity", "setting": "[1]", "result": 21.1, "unit": "%"}, {"measurement": "MIC50", "setting": "[2]", "result": "≤ 0.015", "unit": "mg/L"}, {"measurement": "MIC90", "setting": "[2]", "result": 2, "unit": "mg/L"}, {"measurement": "Activity", "setting": "[3]", "result": 19, "unit": "%"}, {"measurement": "Activity", "setting": "[4]", "result": 78.9, "unit": "%"}, {"measurement": "MIC50", "setting": "[5]", "result": 1, "unit": "mg/L"}, {"measurement": "MIC90", "setting": "[5]", "result": 4, "unit": "mg/L"}, {"measurement": "Activity", "setting": "[6]", "result": 78.9, "unit": "%"}, {"measurement": "Activity", "setting": "[7]", "result": 32.5, "unit": "%"}, {"measurement": "Activity", "setting": "[8]", "result": 80.6, "unit": "%"}, {"measurement": "MIC50", "setting": "[9]", "result": "≤ 0.015", "unit": "mg/L"}, {"measurement": "MIC90", "setting": "[9]", "result": "≥ 128", "unit": "mg/L"}]}, {"smiles": "C[C@H]1COc2c(N3CCN(C)CC3)c(F)cc3c(=O)c(C(=O)O)cn1c23.C[C@H]1COc2c(N3CCN(C)CC3)c(F)cc3c(=O)c(C(=O)O)cn1c23.O", "note": "[LEVOFLOXACIN]", "values": [{"measurement": "Activity", "setting": "[10]", "result": 99.9, "unit": "%"}, {"measurement": "Activity", "setting": "[1]", "result": 0.5, "unit": "%"}, {"measurement": "MIC50", "setting": "[2]", "result": 0.125, "unit": "mg/L"}, {"measurement": "MIC90", "setting": "[2]", "result": 0.25, "unit": "mg/L"}, {"measurement": "Activity", "setting": "[3]", "result": 0, "unit": "%"}, {"measurement": "Activity", "setting": "[11]", "result": 0.1, "unit": "%"}, {"measurement": "Activity", "setting": "[4]", "result": 97.6, "unit": "%"}, {"measurement": "MIC50", "setting": "[5]", "result": "≤ 0.015", "unit": "mg/L"}, {"measurement": "MIC90", "setting": "[5]", "result": "≤ 0.015", "unit": "mg/L"}, {"measurement": "Activity", "setting": "[6]", "result": 97.7, "unit": "%"}, {"measurement": "Activity", "setting": "[7]", "result": 99.9, "unit": "%"}, {"measurement": "Activity", "setting": "[8]", "result": 100, "unit": "%"}, {"measurement": "MIC50", "setting": "[9]", "result": 0.125, "unit": "mg/L"}, {"measurement": "MIC90", "setting": "[9]", "result": 0.25, "unit": "mg/L"}]}, {"smiles": "CC1(C)S[C@@H]2[C@H](NC(=O)[C@H](N)c3ccccc3)C(=O)N2[C@H]1C(=O)O", "note": "[AMPICILLIN]", "values": [{"measurement": "Activity", "setting": "[10]", "result": 83.9, "unit": "%"}, {"measurement": "MIC50", "setting": "[2]", "result": "≤ 0.015", "unit": "mg/L"}, {"measurement": "MIC90", "setting": "[2]", "result": "≤ 0.015", "unit": "mg/L"}, {"measurement": "Activity", "setting": "[3]", "result": 0, "unit": "%"}, {"measurement": "Activity", "setting": "[11]", "result": 13.3, "unit": "%"}, {"measurement": "MIC50", "setting": "[5]", "result": 0.12, "unit": "mg/L"}, {"measurement": "MIC90", "setting": "[5]", "result": 4, "unit": "mg/L"}, {"measurement": "Activity", "setting": "[6]", "result": 93.4, "unit": "%"}, {"measurement": "Activity", "setting": "[7]", "result": 86.7, "unit": "%"}, {"measurement": "Activity", "setting": "[8]", "result": 100, "unit": "%"}, {"measurement": "MIC50", "setting": "[9]", "result": "≤ 0.015", "unit": "mg/L"}, {"measurement": "MIC90", "setting": "[9]", "result": 2, "unit": "mg/L"}]}, {"smiles": "CC1(C)S[C@@H]2[C@H](NC(=O)[C@H](N)c3ccc(O)cc3)C(=O)N2[C@H]1C(=O)O", "note": "[AMOXICILLIN]", "values": [{"measurement": "Activity", "setting": "[12]", "result": 1.2, "unit": "%"}, {"measurement": "Activity", "setting": "[13]", "result": 94.8, "unit": "%"}, {"measurement": "MIC90", "setting": "[14]", "result": 1, "unit": "mg/L"}, {"measurement": "MIC50", "setting": "[14]; Haemophilus influenzae", "result": 0.25, "unit": "mg/L"}, {"measurement": "Activity", "setting": "[15]", "result": 97.5, "unit": "%"}, {"measurement": "Activity", "setting": "[16]", "result": 98.8, "unit": "%"}, {"measurement": "Activity", "setting": "[17]", "result": 0.3, "unit": "%"}, {"measurement": "MIC50", "setting": "[18]", "result": "≤ 0.015", "unit": "mg/L"}, {"measurement": "MIC90", "setting": "[18]", "result": 1, "unit": "mg/L"}, {"measurement": "Activity", "setting": "[19]", "result": 94.8, "unit": "%"}, {"measurement": "MIC50", "setting": "[20]", "result": "≤ 0.015", "unit": "mg/L"}, {"measurement": "MIC90", "setting": "[20]", "result": "≤ 0.015", "unit": "mg/L"}, {"measurement": "Activity", "setting": "[21]", "result": 99.7, "unit": "%"}, {"measurement": "Activity", "setting": "[22]", "result": 99.7, "unit": "%"}]}, {"smiles": "N[C@@H](C(=O)N[C@@H]1C(=O)N2C(C(=O)O)=C(Cl)CS[C@H]12)c1ccccc1", "note": "[CEFACLOR ANHYDROUS]", "values": [{"measurement": "Activity", "setting": "[10]", "result": 97.8, "unit": "%"}, {"measurement": "Activity", "setting": "[1]", "result": 19, "unit": "%"}, {"measurement": "MIC50", "setting": "[2]", "result": 0.03, "unit": "mg/L"}, {"measurement": "MIC90", "setting": "[2]", "result": "< 0.06", "unit": "mg/L"}, {"measurement": "Activity", "setting": "[11]", "result": 0, "unit": "%"}, {"measurement": "Activity", "setting": "[4]", "result": 79.1, "unit": "%"}, {"measurement": "MIC50", "setting": "[5]", "result": 1, "unit": "mg/L"}, {"measurement": "MIC90", "setting": "[5]", "result": 4, "unit": "mg/L"}, {"measurement": "Activity", "setting": "[6]", "result": 75.9, "unit": "%"}, {"measurement": "Activity", "setting": "[7]", "result": 25.8, "unit": "%"}, {"measurement": "MIC50", "setting": "[9]", "result": 0.125, "unit": "mg/L"}, {"measurement": "MIC90", "setting": "[9]", "result": 16, "unit": "mg/L"}]}]}
